Measurements published in ChEMBL document CHEMBL4609986 (Bioorg Med Chem, 2020).

How the values were obtained:
[1] = target: T1, Tyrosine-protein kinase ABL1 (Homo sapiens, UniProt P00519); experiment: Inhibition of ABL1 in human HEK293T cells assessed as cell death at 30 to 270 nM measured after 48 hrs in presence of 1 uM dasatinib; assay type: cell-based; conditions: hek-293t, 0.27 µM
Procedure, shortened: (§1)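 HEK293T cells treated 48 h with the compound alone or combined with a second kinase inhibitor at the stated level, then fixed, stained and counted. Cell number expressed as a percentage of untreated wells; n = 4-16.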

[2] = target: T1, Tyrosine-protein kinase ABL1; experiment: Inhibition of wild-type human phosphorylated ABL1 (S229 to K512 residues) expressed in mammalian expression system assessed as residual activity at 500 nM by Kinomescan method relative to control
Procedure, shortened: (§2)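 Kinase panel of 468 kinases, scored as residual activity at 100 nM or 500 nM test compound.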

Aurora kinase B [3] = target: T2, Aurora kinase B (Homo sapiens, UniProt Q96GD4); experiment: Inhibition of wild-type human partial length AURKB (D25 to A303 residues) expressed in mammalian expression system assessed as residual activity at 500 nM by Kinomescan method relative to control; procedure, shortened: as §2
[4] = target: Dual specificity mitogen-activated protein kinase kinase 2 (Homo sapiens) (UniProt P36507); experiment: Inhibition of wild-type human full length MEK2 (M1 to V400 residues) expressed in mammalian expression system assessed as residual activity at 500 nM by Kinomescan method relative to control; procedure, shortened: as §2
Aurora kinase B [5] = target: T2, Aurora kinase B; experiment: Inhibition of AURKB in human HEK293T cells assessed as reduction in cell viability at 270 nM measured after 48 hrs in presence of 10 uM TAK-733; assay type: cell-based; conditions: hek-293t, 0.27 µM; procedure, shortened: as §1
[6] = Apparent permeability in human Caco2 cells measured after 2 hrs by LC-MS/MS analysis; assay type: ADME, cell-based, Caco-2; conditions: Caco-2
Procedure, shortened: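 Caco-2 monolayers grown on polycarbonate filter inserts (5 × 10⁵ cells/well seeded) and differentiated 21 ± 4 days. Transport run in HBSS with 25 mM HEPES, pH 7.4, 37 °C; compound added donor side. Receiver sampled over 2 h, donor at 0 and 2 h; LC-MS/MS with internal standard. Papp = (dC_rec/dt)/(A × C0,donor) × 10^6.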

AURKB (Aurora kinase B) [7] = target: T3, AURKB (Aurora kinase B) (Homo sapiens, UniProt Q96GD4); experiment: Inhibition of AURKB in human HEK293T cells assessed as reduction in cell viability at 270 nM measured after 48 hrs in presence of 3 uM MK-5108 relative to control; assay type: cell-based, HEK-293T; procedure, shortened: as §1
[8] = target: T4, Dual specificity tyrosine-phosphorylation-regulated kinase 1A (Homo sapiens, UniProt Q13627); experiment: Inhibition of human DYRK1A transfected in HEK293T cells co-transfected with Renilla plasmid, pGL3-NFAT and NFATc1 assessed as derepression of NFAT-dependent luciferase activity measured after 48 hrs by luciferase assay; assay type: cell-based, HEK-293T
Procedure, shortened: (§3)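 HEK293T cells transfected with PEI using DYRK1A, Renilla plasmid, IL-2-based pGL3-NFAT firefly reporter and NFATc1. Next day the same transfected population was split into 96-well plates; 6 h later cells were treated for 48 h (11-point dose curve, n = 4), then lysed. EC50 from firefly/Renilla ratio, 4-parameter agonist fit. CC50 from loss of constitutive Renilla signal, 4-parameter inhibitor fit.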

[9] = Half life in human liver microsomes at 1 uM preincubated for 10 mins followed by NADPH addition and measured up to 40 mins by LC-MS/MS analysis; assay type: ADME, Microsome
Procedure, shortened: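 Human or mouse liver microsomes, each run separately, in 100 mM KxPO4 pH 7.4 with 10 mM MgCl2 and 1 μM test compound. Pre-incubated 10 min at 37 °C, then started with 1 mM NADPH. Quenched in acetonitrile stop solution at 0, 10, 20 and 40 min, centrifuged, diluted and analysed by LC-MS/MS.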

[10] = Cytotoxicity against mouse R7T1 cells assessed as reduction in cell viability measured after 48 hrs by Hoechst 33342 staining based analysis
Procedure, shortened: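 Mouse R7T1 β-cells cultured in high-glucose DMEM with 10% FBS, doxycycline and pyruvate, plated at 25,000 cells/well. Treated in quadruplicate 6 h later (0.169–10,000 nM) for 48 h. Cells fixed in paraformaldehyde and stained with 4 μM Hoechst 33342; nuclei counted by high-content imaging.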

Homo sapiens = organism: Homo sapiens; experiment: Selectivity index, ratio of CC50 for human HEK293T cells transfected with DYRK1A co-tranfected with Renilla plasmid, pGL3-NFAT and NFATc1 assessed as reduction in luciferase activity by measuring cell number to EC50 for human DYRK1A transfected in HEK293T cells co-transfected with Renilla plasmid, pGL3-NFAT and NFATc1 assessed as derepression of NFAT-dependent luciferase activity measured after 48 hrs by luciferase assay; assay type: cell-based; procedure, shortened: as §3
AURKB (Aurora kinase B) [11] = target: T3, AURKB (Aurora kinase B); experiment: Inhibition of AURKB in human HEK293T cells assessed as reduction in cell viability at 30 nM measured after 48 hrs in presence of 3 uM MK-5108 relative to control; assay type: cell-based, HEK-293T; procedure, shortened: as §1
[12] = target: T5, Aurora kinase A (Homo sapiens) (UniProt O14965); experiment: Inhibition of wild-type human partial length AURKA (E122 to K401 residues) expressed in mammalian expression system assessed as residual activity at 500 nM by Kinomescan method relative to control; procedure, shortened: as §2
T5 sequence (whole entry): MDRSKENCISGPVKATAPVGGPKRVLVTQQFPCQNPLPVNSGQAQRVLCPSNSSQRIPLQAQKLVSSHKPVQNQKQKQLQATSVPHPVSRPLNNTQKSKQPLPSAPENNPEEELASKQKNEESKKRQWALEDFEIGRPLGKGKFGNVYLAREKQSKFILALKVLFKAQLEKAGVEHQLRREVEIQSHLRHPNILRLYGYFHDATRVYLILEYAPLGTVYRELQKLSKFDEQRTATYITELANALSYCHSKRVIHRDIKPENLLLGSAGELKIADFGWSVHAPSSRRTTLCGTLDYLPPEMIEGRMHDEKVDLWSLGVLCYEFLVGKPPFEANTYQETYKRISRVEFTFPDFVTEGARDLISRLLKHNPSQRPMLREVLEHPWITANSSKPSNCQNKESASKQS

Aurora kinase B [13] = target: T2, Aurora kinase B; experiment: Inhibition of AURKB in human HEK293T cells assessed as reduction in cell viability at 30 to 70 nM measured after 48 hrs; assay type: cell-based; conditions: hek-293t, 0.27 µM, in the assay text read “30 to 270 nM” for “30 to 70 nM”; procedure, shortened: as §1
[14] = target: T4, Dual specificity tyrosine-phosphorylation-regulated kinase 1A; experiment: Inhibition of wild-type human partial length DYRK1A (H129 to S509 residues) expressed in mammalian expression system assessed as residual activity at 500 nM by Kinomescan method relative to control; procedure, shortened: as §2
AURKB (Aurora kinase B) [15] = target: T3, AURKB (Aurora kinase B); experiment: Inhibition of AURKB in human HEK293T cells assessed as reduction in cell viability at 90 to 270 nM measured after 48 hrs in presence of 40 nM AZD-1152-HQPA relative to control; assay type: cell-based, HEK-293T; procedure, shortened: as §1
[16] = target: Maternal embryonic leucine zipper kinase (Homo sapiens, UniProt Q14680); experiment: Inhibition of wild-type human full length MELK (M1 to V651 residues) expressed in bacterial expression system assessed as residual activity at 500 nM by Kinomescan method relative to control; procedure, shortened: as §2
[17] = Selectivity index, ratio of CC50 for mouse R7T1 cells assessed as reduction in cell viability measured after 48 hrs by Hoechst 33342 staining based analysis to MEC for inhibition of DYRK1A in human pancreatic islets assessed as induction of pancreatic beta-cells replication measured after 48 hrs by Hoechst 33342 staining based analysis
AURKB (Aurora kinase B) [18] = target: T3, AURKB (Aurora kinase B); experiment: Inhibition of AURKB in human HEK293T cells assessed as reduction in cell viability at 90 to 270 nM measured after 48 hrs in presence of 40 nM MLN-8054 relative to control; assay type: cell-based, HEK-293T; procedure, shortened: as §1
[19] = target: Dual specificity mitogen-activated protein kinase kinase 1 (Homo sapiens) (UniProt Q02750); experiment: Inhibition of wild-type human full length MEK1 (M1 to V393 residues) expressed in mammalian expression system assessed as residual activity at 500 nM by Kinomescan method relative to control; procedure, shortened: as §2
HEK-293T = experiment: Cytotoxicity against human HEK293T cells transfected with DYRK1A co-tranfected with Renilla plasmid, pGL3-NFAT and NFATc1 assessed as reduction in luciferase activity by measuring cell number; assay type: cell-based; conditions: hek-293t; procedure, shortened: as §3
[20] = target: T4, Dual specificity tyrosine-phosphorylation-regulated kinase 1A; experiment: Inhibition of DYRK1A in human pancreatic islets assessed as induction of pancreatic beta-cells replication measured after 48 hrs by Hoechst 33342 staining based analysis
Procedure, shortened: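 Human islets (85-95% purity) rested 12 h in low-glucose DMEM with 10% FBS and 20 nM exendin-4. Dispersed to single cells and plated on 804G-conditioned-matrix 384-well plates for 48 h. Treated 48 h, then fixed with 4% PFA. Stained with anti-insulin, anti-Ki-67 and 4 μM Hoechst 33342; Ki67+Insulin+/Insulin+ scored by high-content imaging against per-plate cutoffs.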

AURKB (Aurora kinase B) [21] = target: T3, AURKB (Aurora kinase B); experiment: Inhibition of AURKB in human HEK293T cells assessed as reduction in cell viability at 90 nM measured after 48 hrs in presence of 3 uM MK-5108 relative to control; assay type: cell-based, HEK-293T; procedure, shortened: as §1
[22] = target: T1, Tyrosine-protein kinase ABL1; experiment: Inhibition of wild-type human non-phosphorylated ABL1 (S229 to K512 residues) expressed in mammalian expression system assessed as residual activity at 500 nM by Kinomescan method relative to control; procedure, shortened: as §2
[23] = target: T1, Tyrosine-protein kinase ABL1; experiment: Inhibition of ABL1 in human HEK293T cells assessed as cell death at 30 to 270 nM measured after 48 hrs in presence of 1 uM imatinib; assay type: cell-based; conditions: hek-293t, 0.27 µM, in the assay text read “3 uM imatinib” for “1 uM imatinib”; procedure, shortened: as §1
[24] = target: T4, Dual specificity tyrosine-phosphorylation-regulated kinase 1A; experiment: Binding affinity to wild-type human partial length DYRK1A (H129 to S509 residues) expressed in mammalian expression system by Kinomescan method
Procedure, shortened: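 Kd measured in a KdELECT binding assay using an 11-point, 3-fold dilution series with three DMSO control points.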

[25] = target: T1, Tyrosine-protein kinase ABL1; experiment: Inhibition of wild-type human non-phosphorylated ABL1 (S229 to K512 residues) expressed in mammalian expression system assessed as residual activity at 100 nM by Kinomescan method relative to control; procedure, shortened: as §2
Aurora kinase B [26] = target: T2, Aurora kinase B; experiment: Inhibition of wild-type human partial length AURKB (D25 to A303 residues) expressed in mammalian expression system assessed as residual activity at 100 nM by Kinomescan method relative to control; procedure, shortened: as §2
[27] = target: T1, Tyrosine-protein kinase ABL1; experiment: Inhibition of wild-type human phosphorylated ABL1 (S229 to K512 residues) expressed in mammalian expression system assessed as residual activity at 100 nM by Kinomescan method relative to control; procedure, shortened: as §2
[28] = target: Dual specificity mitogen-activated protein kinase kinase 1 (Homo sapiens) (UniProt Q02750); experiment: Inhibition of wild-type human full length MEK1 (M1 to V393 residues) expressed in mammalian expression system assessed as residual activity at 100 nM by Kinomescan method relative to control; procedure, shortened: as §2
[29] = target: T5, Aurora kinase A (Homo sapiens); experiment: Inhibition of wild-type human partial length AURKA (E122 to K401 residues) expressed in mammalian expression system assessed as residual activity at 100 nM by Kinomescan method relative to control; procedure, shortened: as §2
[30] = target: Dual specificity mitogen-activated protein kinase kinase 2 (Homo sapiens) (UniProt P36507); experiment: Inhibition of wild-type human full length MEK2 (M1 to V400 residues) expressed in mammalian expression system assessed as residual activity at 100 nM by Kinomescan method relative to control; procedure, shortened: as §2
[31] = target: T4, Dual specificity tyrosine-phosphorylation-regulated kinase 1A; experiment: Inhibition of wild-type human partial length DYRK1A (H129 to S509 residues) expressed in mammalian expression system assessed as residual activity at 100 nM by Kinomescan method relative to control; procedure, shortened: as §2

T2 sequence (Q96GD4 whole entry, the tested form may be a part): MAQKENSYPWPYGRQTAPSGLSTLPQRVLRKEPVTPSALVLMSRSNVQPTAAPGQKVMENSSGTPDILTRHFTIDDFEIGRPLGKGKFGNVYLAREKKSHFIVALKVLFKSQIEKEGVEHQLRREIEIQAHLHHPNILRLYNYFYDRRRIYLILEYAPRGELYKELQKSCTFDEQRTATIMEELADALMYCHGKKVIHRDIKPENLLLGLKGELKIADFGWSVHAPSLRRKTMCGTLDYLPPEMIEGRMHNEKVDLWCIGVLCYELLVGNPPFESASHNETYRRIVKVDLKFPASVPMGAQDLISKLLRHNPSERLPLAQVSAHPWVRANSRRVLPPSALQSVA
T3 sequence (Q96GD4 whole entry): as the sequence (Q96GD4 whole entry, the tested form may be a part) above
T1 sequence (P00519 whole entry): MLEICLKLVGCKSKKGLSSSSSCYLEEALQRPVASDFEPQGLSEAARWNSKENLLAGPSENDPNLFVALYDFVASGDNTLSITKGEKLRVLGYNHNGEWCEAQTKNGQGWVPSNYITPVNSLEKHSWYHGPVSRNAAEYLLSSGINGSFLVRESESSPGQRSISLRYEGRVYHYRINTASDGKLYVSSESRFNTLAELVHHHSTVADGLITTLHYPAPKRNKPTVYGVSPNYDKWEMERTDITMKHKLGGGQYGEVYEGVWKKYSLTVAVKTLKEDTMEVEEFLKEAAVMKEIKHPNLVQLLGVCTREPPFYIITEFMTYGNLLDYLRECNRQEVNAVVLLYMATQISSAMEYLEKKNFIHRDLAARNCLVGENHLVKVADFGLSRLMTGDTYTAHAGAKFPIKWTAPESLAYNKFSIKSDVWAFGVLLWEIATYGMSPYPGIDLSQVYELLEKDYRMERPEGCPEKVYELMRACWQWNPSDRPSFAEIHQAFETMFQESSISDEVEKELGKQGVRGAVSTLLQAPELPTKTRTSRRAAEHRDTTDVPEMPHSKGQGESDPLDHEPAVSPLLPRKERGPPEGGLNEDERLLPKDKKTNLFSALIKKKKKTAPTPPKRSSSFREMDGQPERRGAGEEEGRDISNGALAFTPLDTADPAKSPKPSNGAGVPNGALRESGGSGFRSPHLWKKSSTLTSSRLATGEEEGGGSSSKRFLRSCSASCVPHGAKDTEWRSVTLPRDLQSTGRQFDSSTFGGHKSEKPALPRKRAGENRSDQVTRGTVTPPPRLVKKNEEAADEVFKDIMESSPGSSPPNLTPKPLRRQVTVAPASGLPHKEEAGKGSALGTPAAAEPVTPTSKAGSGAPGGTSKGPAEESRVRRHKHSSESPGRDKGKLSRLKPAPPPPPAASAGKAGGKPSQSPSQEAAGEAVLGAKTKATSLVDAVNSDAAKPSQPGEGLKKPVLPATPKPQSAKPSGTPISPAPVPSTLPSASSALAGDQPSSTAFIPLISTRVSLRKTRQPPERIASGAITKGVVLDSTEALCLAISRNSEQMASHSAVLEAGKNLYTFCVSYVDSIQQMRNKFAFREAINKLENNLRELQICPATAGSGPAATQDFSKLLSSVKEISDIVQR
Sequence of Dual specificity mitogen-activated protein kinase kinase 2 (Homo sapiens) (P36507 whole entry, the tested form may be a part): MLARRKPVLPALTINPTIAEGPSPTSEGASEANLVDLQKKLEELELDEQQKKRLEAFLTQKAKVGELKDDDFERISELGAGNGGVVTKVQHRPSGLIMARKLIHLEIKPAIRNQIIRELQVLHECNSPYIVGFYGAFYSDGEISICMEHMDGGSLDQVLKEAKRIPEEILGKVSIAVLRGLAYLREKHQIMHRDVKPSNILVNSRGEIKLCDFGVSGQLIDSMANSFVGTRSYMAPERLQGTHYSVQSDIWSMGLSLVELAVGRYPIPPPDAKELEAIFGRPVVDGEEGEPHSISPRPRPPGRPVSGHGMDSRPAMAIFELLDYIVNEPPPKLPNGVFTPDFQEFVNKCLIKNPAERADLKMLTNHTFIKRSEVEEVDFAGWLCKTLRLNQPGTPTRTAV
Sequence of Dual specificity mitogen-activated protein kinase kinase 1 (Homo sapiens) (Q02750 whole entry, the tested form may be a part): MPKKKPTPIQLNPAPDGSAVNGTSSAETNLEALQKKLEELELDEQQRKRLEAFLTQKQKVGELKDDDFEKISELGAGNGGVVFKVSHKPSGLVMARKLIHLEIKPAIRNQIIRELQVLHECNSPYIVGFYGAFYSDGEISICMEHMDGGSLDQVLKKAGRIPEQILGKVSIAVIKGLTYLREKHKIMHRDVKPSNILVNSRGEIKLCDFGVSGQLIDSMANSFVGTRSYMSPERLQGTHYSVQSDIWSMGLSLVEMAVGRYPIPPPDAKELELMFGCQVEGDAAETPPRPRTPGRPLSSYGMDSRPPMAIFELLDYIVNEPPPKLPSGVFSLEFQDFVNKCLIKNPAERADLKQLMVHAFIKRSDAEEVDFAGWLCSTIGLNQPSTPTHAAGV
Sequence of Maternal embryonic leucine zipper kinase (Q14680 whole entry, looked up, the tested form may be a part): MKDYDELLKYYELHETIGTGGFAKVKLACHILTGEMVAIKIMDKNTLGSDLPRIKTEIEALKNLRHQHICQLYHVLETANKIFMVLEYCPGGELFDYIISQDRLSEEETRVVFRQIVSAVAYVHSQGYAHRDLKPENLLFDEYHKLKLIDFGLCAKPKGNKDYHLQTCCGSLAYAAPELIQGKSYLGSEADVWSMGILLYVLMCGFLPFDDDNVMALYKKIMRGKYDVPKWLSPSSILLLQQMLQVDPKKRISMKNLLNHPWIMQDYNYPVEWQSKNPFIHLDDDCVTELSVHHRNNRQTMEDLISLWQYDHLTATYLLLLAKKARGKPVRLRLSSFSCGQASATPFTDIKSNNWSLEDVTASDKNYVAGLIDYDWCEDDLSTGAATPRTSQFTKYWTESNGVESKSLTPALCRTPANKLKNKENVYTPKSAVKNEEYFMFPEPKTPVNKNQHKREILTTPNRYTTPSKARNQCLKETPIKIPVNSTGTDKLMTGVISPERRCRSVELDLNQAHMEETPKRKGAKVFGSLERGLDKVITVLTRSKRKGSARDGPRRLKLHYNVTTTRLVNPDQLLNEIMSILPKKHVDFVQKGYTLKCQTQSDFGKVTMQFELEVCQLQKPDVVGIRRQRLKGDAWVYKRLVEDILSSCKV

CCOC(=O)c1cnc2ccc(-c3ccncc3)nc2c1N[C@H]1CC[C@H](CN(C)C)CC1
inhibition (INH) [1]: Not Active | Activity [2]: 43% | Activity (Aurora kinase B [3]): 67% | Activity [4]: 55% | inhibition (INH) (Aurora kinase B [5]): Not Active | Papp at 2 h [6]: 4.03 ×10⁻⁶ cm/s | inhibition at 48 h, 0.27 µM (AURKB (Aurora kinase B) [7]): 34% | EC50 [8]: 223 nM | t1/2 [9]: 32 min | CC50 [10]: 3860 nM | Ratio CC50/EC50 (Homo sapiens): 36 | inhibition at 48 h, 0.03 µM (AURKB (Aurora kinase B) [11]): 31% | Activity [12]: 97% | inhibition (INH) (Aurora kinase B [13]): Not Active | Activity [14]: 0% | inhibition at 48 h, up to 0.27 µM (AURKB (Aurora kinase B) [15]): 67% | Activity [16]: 4.7% | Selectivity Index [17]: 143 | inhibition at 48 h, up to 0.27 µM (AURKB (Aurora kinase B) [18]): 50% | Activity [19]: 69% | CC50 (HEK-293T): 8050 nM | MEC [20]: 27 nM | inhibition at 48 h, 0.09 µM (AURKB (Aurora kinase B) [21]): 36% | Activity [22]: 43% | inhibition (INH) [23]: Not Active

CC(=O)c1cnc2ccc(-c3cc(Cl)c(O)c(Cl)c3)nc2c1N[C@H]1CC[C@H](CN(C)C)CC1
Kd [24]: 0.12 nM | Activity [25]: 0% | Activity (Aurora kinase B [26]): 0.65% | EC50 [8]: 5 nM | CC50 [10]: 20 nM | Activity [27]: 0% | Activity [28]: 1.7% | Activity [29]: 6.6% | Activity [30]: 1.7% | Activity [31]: 0% | CC50 (HEK-293T): 64 nM | MEC [20]: 5 nM
